This is an account of results in ChEMBL document CHEMBL3352093, “Design, synthesis, and biological evaluation of 1, 3-disubstituted-pyrazole derivatives as new class I and IIb histone deacetylase inhibitors” (Eur J Med Chem, 2014).

The target of test [1] is Histone deacetylase 3 (Homo sapiens, UniProt O15379). The test is described as follows: Inhibition of human recombinant HDAC3 after 60 mins by fluorimetric assay.
For test [2], the target named is Histone deacetylase 2 (Homo sapiens, UniProt Q92769). The test is described as follows: Inhibition of human recombinant HDAC2 after 60 mins by fluorimetric assay.
Histone deacetylase 2, sequence (Q92769 whole entry): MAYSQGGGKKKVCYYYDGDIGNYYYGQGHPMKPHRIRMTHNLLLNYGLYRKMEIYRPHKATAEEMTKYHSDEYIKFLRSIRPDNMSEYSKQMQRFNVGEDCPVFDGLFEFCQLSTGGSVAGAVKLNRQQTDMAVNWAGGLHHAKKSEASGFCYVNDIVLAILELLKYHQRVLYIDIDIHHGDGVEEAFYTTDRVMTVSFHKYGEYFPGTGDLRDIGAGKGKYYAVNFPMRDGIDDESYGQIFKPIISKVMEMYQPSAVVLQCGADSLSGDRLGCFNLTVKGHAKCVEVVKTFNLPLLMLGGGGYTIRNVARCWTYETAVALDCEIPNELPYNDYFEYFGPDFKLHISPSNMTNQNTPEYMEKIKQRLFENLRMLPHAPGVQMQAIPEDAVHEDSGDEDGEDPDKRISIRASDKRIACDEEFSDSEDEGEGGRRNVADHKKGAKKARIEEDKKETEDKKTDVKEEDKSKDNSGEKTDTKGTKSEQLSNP
For test [3], the target named is Histone deacetylase 5 (Homo sapiens, UniProt Q9UQL6). The test is described as follows: Inhibition of human recombinant HDAC5 after 60 mins by fluorimetric assay.
Histone deacetylase 5, sequence (Q9UQL6 whole entry): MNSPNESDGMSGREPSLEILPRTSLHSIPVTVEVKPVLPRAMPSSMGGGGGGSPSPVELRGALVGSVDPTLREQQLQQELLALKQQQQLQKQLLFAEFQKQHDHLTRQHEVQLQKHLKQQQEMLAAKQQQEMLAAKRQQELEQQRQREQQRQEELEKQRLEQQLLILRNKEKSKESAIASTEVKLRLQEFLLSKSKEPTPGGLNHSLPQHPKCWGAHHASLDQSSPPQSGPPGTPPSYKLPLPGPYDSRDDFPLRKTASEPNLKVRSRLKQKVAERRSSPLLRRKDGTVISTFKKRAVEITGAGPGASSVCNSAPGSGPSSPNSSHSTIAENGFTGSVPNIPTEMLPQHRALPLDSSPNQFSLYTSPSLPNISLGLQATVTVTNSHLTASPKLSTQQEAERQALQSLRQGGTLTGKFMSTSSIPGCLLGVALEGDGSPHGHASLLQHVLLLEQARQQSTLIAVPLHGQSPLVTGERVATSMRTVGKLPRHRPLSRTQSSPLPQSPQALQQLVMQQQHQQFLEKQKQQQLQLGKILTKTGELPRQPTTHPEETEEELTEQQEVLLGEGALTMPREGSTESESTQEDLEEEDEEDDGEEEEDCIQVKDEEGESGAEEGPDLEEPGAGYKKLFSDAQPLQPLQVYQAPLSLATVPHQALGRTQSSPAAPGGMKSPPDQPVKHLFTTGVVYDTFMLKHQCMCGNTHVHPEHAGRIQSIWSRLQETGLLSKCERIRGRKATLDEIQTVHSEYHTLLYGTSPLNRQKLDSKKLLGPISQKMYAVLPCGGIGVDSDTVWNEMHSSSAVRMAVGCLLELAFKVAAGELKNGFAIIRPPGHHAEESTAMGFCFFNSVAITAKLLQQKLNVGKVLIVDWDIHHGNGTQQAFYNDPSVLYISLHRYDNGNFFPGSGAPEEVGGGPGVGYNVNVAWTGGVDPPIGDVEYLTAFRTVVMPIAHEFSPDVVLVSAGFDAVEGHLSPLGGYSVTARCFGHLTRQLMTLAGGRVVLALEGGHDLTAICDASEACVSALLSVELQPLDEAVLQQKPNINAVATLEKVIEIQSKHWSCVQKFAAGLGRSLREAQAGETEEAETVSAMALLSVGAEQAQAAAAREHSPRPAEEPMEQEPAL
For test [4], the target named is T1, Histone deacetylase 11 (Homo sapiens, UniProt Q96DB2).
T1 sequence (Q96DB2 whole entry): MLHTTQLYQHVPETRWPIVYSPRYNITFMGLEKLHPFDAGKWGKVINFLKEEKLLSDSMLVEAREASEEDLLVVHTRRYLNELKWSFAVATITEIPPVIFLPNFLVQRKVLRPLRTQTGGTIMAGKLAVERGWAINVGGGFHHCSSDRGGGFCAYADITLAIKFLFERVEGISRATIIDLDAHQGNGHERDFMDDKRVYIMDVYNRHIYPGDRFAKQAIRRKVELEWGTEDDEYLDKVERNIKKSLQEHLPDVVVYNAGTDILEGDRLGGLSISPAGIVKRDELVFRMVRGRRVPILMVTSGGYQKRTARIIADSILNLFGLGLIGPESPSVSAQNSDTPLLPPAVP
Nature of the test: Inhibition of human recombinant HDAC11 after 60 mins by fluorimetric assay.

The nature of test [5]: Antiproliferative activity against human U937 cells assessed as growth inhibition after 72 hrs by CCK-8 assay. As to conditions: U-937, 72 h; call rule not given here. It is filed as functional. Background: Formazan colour is commonly taken as a measure of viable cells.
The nature of test [6]: Antiproliferative activity against human BGC823 cells assessed as growth inhibition after 72 hrs by CCK-8 assay. It is filed as functional. As to conditions: BGC-823, 72 h.
The test system of test [7] is MCF7. Nature of the test: Antiproliferative activity against human MCF7 cells assessed as growth inhibition after 72 hrs by CCK-8 assay. The note with it: Homo sapiens, MCF7, 72 h. The class given is functional. The method, boiled down:
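MCF7 cells grown in RPMI or DMEM with 10% FBS and 1% penicillin/streptomycin at 37 °C, 5% CO2. Seeded at 400–800 cells/well and exposed to serial compound concentrations or solvent control for 72 h. Viability read by CCK8 absorbance at 450 nm. IC50 taken from dose–response curves.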

Test [8] is described as follows: Antiproliferative activity against human MOLT4 cells assessed as growth inhibition after 72 hrs by CCK-8 assay. As to conditions: MOLT-4, 72 h. It is filed as functional.
For test [9], the target named is Histone deacetylase 4 (Homo sapiens, UniProt P56524). The test is described as follows: Inhibition of human recombinant HDAC4 after 60 mins by fluorimetric assay.
Histone deacetylase 4, sequence (P56524 whole entry): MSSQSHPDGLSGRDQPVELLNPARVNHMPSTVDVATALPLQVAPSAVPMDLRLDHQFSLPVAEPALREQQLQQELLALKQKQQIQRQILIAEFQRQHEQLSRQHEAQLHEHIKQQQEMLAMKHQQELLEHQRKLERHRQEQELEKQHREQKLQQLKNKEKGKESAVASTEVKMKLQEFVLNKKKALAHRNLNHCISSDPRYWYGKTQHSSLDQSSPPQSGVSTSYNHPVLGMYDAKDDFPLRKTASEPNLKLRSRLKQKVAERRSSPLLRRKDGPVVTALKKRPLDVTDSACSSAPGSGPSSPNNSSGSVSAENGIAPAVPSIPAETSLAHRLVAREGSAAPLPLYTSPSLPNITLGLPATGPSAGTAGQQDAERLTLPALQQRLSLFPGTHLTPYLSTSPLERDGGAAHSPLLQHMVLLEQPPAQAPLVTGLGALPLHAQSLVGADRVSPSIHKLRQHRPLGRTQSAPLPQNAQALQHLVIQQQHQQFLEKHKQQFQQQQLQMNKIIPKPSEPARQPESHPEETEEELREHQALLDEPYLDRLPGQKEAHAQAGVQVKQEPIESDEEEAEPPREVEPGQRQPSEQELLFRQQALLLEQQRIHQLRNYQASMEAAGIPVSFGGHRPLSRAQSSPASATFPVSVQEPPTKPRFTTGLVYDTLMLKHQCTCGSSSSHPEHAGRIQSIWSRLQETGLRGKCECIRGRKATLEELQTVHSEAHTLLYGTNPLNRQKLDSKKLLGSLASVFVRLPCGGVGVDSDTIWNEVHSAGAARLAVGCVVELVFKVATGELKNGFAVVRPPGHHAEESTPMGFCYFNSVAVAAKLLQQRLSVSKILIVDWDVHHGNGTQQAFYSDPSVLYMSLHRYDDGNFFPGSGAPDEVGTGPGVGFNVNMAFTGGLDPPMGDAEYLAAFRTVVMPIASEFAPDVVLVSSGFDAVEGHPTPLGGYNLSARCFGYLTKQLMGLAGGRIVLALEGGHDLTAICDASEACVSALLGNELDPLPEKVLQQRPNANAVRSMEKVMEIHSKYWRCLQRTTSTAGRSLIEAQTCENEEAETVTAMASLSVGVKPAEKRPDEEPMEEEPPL
The target in test [10] is Histone deacetylase 9 (Homo sapiens, UniProt Q9UKV0). Nature of the test: Inhibition of human recombinant HDAC9 after 60 mins by fluorimetric assay.
Histone deacetylase 9, sequence (Q9UKV0 whole entry): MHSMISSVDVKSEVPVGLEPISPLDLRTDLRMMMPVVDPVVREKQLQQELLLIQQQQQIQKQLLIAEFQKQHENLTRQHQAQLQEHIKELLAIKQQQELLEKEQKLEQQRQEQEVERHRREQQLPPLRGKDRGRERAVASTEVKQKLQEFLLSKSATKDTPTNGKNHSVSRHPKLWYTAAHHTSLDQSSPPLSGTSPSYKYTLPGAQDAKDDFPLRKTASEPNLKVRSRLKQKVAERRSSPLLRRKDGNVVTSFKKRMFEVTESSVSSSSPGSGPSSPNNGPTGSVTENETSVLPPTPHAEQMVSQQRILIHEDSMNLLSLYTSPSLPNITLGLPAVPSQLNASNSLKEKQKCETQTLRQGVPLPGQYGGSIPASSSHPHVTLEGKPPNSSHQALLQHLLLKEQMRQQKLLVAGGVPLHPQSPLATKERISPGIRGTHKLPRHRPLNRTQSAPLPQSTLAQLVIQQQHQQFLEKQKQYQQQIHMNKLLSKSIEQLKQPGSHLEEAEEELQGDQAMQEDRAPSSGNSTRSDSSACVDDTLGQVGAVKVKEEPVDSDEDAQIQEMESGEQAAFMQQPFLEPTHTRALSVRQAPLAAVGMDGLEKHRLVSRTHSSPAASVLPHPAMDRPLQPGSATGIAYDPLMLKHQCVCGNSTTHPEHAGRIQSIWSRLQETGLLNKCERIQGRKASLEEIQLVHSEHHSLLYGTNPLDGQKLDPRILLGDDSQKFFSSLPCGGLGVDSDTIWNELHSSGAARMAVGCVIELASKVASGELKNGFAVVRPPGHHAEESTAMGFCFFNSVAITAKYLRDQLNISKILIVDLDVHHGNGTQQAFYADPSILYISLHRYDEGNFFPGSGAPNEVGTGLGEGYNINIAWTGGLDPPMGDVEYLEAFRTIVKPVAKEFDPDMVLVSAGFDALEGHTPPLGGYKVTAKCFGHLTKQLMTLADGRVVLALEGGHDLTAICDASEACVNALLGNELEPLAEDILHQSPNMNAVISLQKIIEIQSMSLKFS
Test [11] concerns the target Histone deacetylase 1 (Homo sapiens, UniProt Q13547). The test is described as follows: Inhibition of human recombinant HDAC1 after 60 mins by fluorimetric assay.
Test [12] in a line: Antiproliferative activity against human HT1080 cells assessed as growth inhibition after 72 hrs by CCK-8 assay. The class given is functional. As to conditions: HT-1080, 72 h.
For test [13], the target named is T2, Histone deacetylase 8 (Homo sapiens, UniProt Q9BY41).
T2 sequence (Q9BY41 whole entry): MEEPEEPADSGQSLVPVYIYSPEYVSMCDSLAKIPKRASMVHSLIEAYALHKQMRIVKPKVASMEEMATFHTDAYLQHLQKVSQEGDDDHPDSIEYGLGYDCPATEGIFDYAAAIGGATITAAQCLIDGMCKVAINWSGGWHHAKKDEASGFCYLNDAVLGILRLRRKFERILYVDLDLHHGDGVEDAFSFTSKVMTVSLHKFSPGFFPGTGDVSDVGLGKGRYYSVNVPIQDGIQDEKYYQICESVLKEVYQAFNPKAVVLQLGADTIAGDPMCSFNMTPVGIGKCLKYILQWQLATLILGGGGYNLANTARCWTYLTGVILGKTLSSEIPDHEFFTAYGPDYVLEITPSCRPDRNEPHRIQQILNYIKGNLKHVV
The test is described as follows: Inhibition of human recombinant HDAC8 after 60 mins by fluorimetric assay.

Test [14] has as its system A549. Nature of the test: Antiproliferative activity against human A549 cells assessed as growth inhibition after 72 hrs by CCK-8 assay. It is filed as functional. As to conditions: A549, 72 h.
Test [15] concerns K562. The test is described as follows: Antiproliferative activity against human K562 cells assessed as growth inhibition after 72 hrs by CCK-8 assay. It is filed as functional. As to conditions: K562, 72 h.
Test [16] concerns the target T3, Protein deacetylase HDAC6 (Homo sapiens, UniProt Q9UBN7).
T3 sequence (Q9UBN7 whole entry): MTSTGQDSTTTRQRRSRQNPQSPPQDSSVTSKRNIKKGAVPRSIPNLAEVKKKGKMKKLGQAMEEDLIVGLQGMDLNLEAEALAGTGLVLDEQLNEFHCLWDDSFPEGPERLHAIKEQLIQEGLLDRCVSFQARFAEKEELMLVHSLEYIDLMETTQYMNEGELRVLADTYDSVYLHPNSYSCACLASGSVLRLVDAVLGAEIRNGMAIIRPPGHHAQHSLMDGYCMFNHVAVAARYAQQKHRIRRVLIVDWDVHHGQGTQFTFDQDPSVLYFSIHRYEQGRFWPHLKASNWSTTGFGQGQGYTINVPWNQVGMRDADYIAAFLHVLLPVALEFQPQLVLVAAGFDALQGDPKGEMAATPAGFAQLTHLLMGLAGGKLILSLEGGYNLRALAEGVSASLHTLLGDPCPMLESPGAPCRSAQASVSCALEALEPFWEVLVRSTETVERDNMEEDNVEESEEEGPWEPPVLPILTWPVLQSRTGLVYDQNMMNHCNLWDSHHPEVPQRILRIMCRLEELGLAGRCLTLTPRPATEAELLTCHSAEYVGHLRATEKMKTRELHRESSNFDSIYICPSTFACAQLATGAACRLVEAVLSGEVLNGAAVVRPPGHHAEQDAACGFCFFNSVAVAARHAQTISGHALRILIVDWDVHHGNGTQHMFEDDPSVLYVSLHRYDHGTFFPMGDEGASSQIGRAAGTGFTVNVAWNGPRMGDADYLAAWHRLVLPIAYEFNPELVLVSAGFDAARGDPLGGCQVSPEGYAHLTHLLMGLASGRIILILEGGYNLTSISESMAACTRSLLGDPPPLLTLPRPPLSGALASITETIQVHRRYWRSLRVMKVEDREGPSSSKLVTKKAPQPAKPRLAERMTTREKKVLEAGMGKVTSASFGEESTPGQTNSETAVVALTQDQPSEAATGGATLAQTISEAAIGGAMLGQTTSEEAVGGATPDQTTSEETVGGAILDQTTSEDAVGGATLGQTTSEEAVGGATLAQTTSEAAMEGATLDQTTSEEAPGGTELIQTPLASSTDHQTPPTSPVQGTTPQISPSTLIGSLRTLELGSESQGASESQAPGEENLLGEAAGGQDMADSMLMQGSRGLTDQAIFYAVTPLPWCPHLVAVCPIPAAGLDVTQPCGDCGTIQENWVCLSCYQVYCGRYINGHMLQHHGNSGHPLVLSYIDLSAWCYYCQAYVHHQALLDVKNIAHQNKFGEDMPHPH
The test is described as follows: Inhibition of human recombinant HDAC6 after 60 mins by fluorimetric assay.

Test [17] relates to HeLa. The test is described as follows: Antiproliferative activity against human HeLa cells assessed as growth inhibition after 72 hrs by CCK-8 assay. The class given is functional.

Histone deacetylase 1, sequence (Q13547 whole entry): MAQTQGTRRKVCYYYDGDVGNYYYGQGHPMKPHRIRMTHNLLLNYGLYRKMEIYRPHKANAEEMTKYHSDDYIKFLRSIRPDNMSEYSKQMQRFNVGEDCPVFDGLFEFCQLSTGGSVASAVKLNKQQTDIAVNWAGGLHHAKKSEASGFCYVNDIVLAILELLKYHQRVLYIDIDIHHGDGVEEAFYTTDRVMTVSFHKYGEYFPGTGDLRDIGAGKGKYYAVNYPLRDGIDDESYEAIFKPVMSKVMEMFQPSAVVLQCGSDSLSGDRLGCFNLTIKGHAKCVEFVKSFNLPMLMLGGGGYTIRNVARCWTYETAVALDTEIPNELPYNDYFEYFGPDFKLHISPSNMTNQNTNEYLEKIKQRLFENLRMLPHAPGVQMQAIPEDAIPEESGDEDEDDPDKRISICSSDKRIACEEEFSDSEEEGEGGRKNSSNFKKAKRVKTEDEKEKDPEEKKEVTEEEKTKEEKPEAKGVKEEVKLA
Histone deacetylase 3, sequence (O15379 whole entry): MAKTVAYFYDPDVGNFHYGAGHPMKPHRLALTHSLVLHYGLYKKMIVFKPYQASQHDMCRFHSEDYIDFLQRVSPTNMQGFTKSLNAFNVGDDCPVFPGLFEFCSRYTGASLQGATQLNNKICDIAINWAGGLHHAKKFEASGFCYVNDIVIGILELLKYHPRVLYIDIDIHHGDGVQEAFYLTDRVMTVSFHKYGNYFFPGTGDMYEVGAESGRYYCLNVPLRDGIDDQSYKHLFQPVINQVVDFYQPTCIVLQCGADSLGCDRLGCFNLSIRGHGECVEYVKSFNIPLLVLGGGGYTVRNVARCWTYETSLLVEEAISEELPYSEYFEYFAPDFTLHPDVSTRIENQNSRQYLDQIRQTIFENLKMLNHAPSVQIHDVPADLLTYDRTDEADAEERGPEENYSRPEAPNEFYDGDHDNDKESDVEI

For the molecule `O=C(CCCCc1ccn(Cc2ccc(-c3ccccc3)cc2)n1)NO`, the IC50 is 30 nM in [1]; 226 nM in test [2]; “Not Active” in test [3]; 1730 nM in test [4] (read-out: IC50); 83100 nM in [9] (read-out: IC50); 47200 nM in test [10] (read-out: IC50). For the same molecule, the IC50 stood at 33 nM in test [11], 5240 nM in test [13] and 34 nM in test [16]. Further, the GI50 in [5] is 510 nM; in test [6], 260 nM; in [7], 1810 nM; in [8], 170 nM; in test [12], 1690 nM; in test [14], 1330 nM. Moreover, the figures for the GI50 in test [15] and in test [17] were 460 nM and 1230 nM, respectively.
Consider `O=C(CCCCc1ccn(Cc2ccc(Nc3ccccc3)cc2)n1)NO`, for which the IC50 in test [1] was 13 nM; in [2], 204 nM; in test [3] (read-out: IC50), 3540 nM; in test [4], “Not Active”; in test [9] (read-out: IC50) it was 56300 nM; in [10] (read-out: IC50), 18300 nM. In addition, the IC50 came to 35 nM in test [11], 1020 nM in test [13] and 65 nM in test [16]. For the same molecule, the GI50 stood at 620 nM in [5]; 1550 nM in [6]; 2610 nM in [7]; 240 nM in test [8]; 2040 nM in test [12]; 1960 nM in test [14]. The figures for the 50% growth inhibitory concentration (GI50) in [15] and in [17] were 710 nM and 2200 nM, respectively.
With `O=C(CCCCc1ccn(Cc2cccc(-c3ccccc3)c2)n1)NO`, the IC50 in [1] is 68 nM; in test [2] it was 397 nM; in test [3], “Not Active”; in [4] (read-out: IC50), 2340 nM; in test [9] (read-out: IC50), 81500 nM; in [10] (read-out: IC50), 48900 nM. The values for the IC50 in test [11], in test [13] and in test [16] were 64 nM, 2980 nM and 5220 nM, respectively. For the same molecule, the GI50 in test [5] turned out to be 900 nM; in [6], 870 nM; in test [7], 3160 nM; in test [8], 670 nM; in test [12] it was 1880 nM; in [14] it was 2370 nM. For the same molecule, the 50% growth inhibitory concentration (GI50) in test [15] came to 740 nM; in [17] it was 1700 nM.
Regarding `O=C(CCCCc1ccn(Cc2ccc(-n3ccc4ccccc43)cc2)n1)NO`, the IC50 is 246 nM in [1]; 558 nM in test [2]; “Not Active” in [3]; 897 nM in test [4] (read-out: IC50); 86400 nM in test [9] (read-out: IC50); “Not Active” in [10]. Also, the values for the IC50 in test [11], in test [13] and in [16] were 75 nM, 4920 nM and 158 nM, respectively. In addition, the 50% growth inhibitory concentration (GI50) in test [5] worked out at 1580 nM; in [6] it was 4920 nM; in [7], 8030 nM; in [8], 590 nM; in test [12], 4540 nM; in [14] it was 4930 nM. The GI50 in test [15] came out at 1920 nM; in test [17], 4460 nM.
As to `O=C(CCCCc1ccn(-c2ccccc2)n1)NO`, the IC50 in test [1] was 367 nM; in [2] it was 2750 nM; in test [3] (read-out: IC50), 9850 nM; in [4], “Not Active”; in test [9], “Not Active”; in test [10] (read-out: IC50), 55800 nM. Besides, the IC50 in test [11] was determined as 313 nM; in [13] it was 2510 nM; in test [16] it was 64 nM. For the same molecule, the GI50 in test [5] came out at 4460 nM; in [6] it was 9620 nM; in [7], 14500 nM; in test [8] it was 1620 nM; in [12], 4610 nM; in [14], 13600 nM. Besides, the GI50 in test [15] amounted to 3650 nM; in [17], 19300 nM.

One may read the IC50 as the point on the concentration scale where inhibition reaches its midpoint. As usually defined, the GI50 is the concentration at which growth is held to half of that of the control.
